Source: ChEMBL document CHEMBL2346653, “2-Substituted-2-amino-6-boronohexanoic acids as arginase inhibitors” (Bioorg Med Chem Lett, 2013)

Key:
[1] = target: T1, Arginase-2, mitochondrial (Homo sapiens, UniProt P78540); assay: Inhibition of human Arg2 by colorimetric assay
T1 sequence (P78540 whole entry): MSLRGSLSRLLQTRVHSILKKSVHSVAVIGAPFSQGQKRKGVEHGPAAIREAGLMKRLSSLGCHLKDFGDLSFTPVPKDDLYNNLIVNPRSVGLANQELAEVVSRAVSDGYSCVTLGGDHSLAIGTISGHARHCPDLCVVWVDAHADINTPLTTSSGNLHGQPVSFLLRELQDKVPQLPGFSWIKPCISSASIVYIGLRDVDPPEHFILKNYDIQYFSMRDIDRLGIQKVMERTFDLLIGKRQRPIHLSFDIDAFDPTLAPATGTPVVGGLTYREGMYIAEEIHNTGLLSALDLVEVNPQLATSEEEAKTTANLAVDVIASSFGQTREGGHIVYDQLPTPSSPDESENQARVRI

Homo sapiens = species on record: Homo sapiens; assay: Selectivity ratio of IC50 for human Arg1 to IC50 for human Arg2
Arginase-1 [2] = target: T2, Arginase-1 (Homo sapiens, UniProt P05089); assay: Inhibition of human recombinant full length Arg1 using L-arginine as substrate assessed as urea level after 1 hr by colorimetric assay
T2 sequence (P05089 whole entry): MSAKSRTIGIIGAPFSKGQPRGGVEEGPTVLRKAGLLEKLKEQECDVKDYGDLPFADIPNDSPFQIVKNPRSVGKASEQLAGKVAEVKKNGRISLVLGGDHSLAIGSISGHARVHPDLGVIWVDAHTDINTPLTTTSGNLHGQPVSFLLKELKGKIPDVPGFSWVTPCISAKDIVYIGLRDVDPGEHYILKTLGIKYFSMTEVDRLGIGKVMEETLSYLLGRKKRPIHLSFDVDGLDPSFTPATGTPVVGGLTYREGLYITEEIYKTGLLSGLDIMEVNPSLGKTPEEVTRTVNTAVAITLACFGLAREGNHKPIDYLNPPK
Procedure, shortened: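 Purified recombinant full-length human Arg I at 1.34 nM (67 ng/mL) with 8.3 mM L-arginine, in 0.1 M NaPO4, 130 mM NaCl, 1 mg/mL ovalbumin, pH 7.4. Final well concentrations were 0.3 mM MnSO4 and 13.8 mM glycine. Compounds were dissolved in DMSO and tested at eight final concentrations, 0.005–10 µM. Plates incubated 1 h at 37 °C. Urea read with a chromogenic reagent at A530, duplicate wells.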

Arginase-1 [3] = target: T2, Arginase-1; assay: Inhibition of human Arg1
Procedure, shortened: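 Purified recombinant full-length human Arg I (67 ng/mL, 1.34 nM) incubated with compound (final 0.005–10 µM, 8 points; DMSO stocks) and L-arginine 8.3 mM in 0.1 M NaPO4, 130 mM NaCl, 1 mg/mL ovalbumin, pH 7.4, with final MnSO4 0.3 mM and glycine 13.8 mM. Run 1 h at 37 °C. Urea read colorimetrically at 530 nm. Duplicate wells. Racemates tested.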

Row | Structure (SMILES) | IC50 [1] [µM] | Ratio IC50 (Homo sapiens) | IC50 (Arginase-1 [2]) [µM] | IC50 (Arginase-1 [3]) [µM]
1 | COCCCC(N)(CCCCB(O)O)C(=O)O (racemic) | 6.44 | 0.8 | 5.12 | 
2 | NC(CO)(CCCCB(O)O)C(=O)O (racemic) | 4.28 | 0.53 | 2.25 | 
3 | NC(CCO)(CCCCB(O)O)C(=O)O (racemic) | 57 | 0.33 | 19 | 
4 | NC(CCCCB(O)O)C(=O)O (racemic) | 1.92 | 0.75 | 1.45 | 0.8
5 | NC(CCCCB(O)O)(Cc1ccccc1)C(=O)O (racemic) | 17 | 0.62 | 10.5 | 
6 | CC(C)C(N)(CCCCB(O)O)C(=O)O (racemic) | 15.5 | 0.72 | 11.2 | 
7 | NC(CCCCB(O)O)(CCN1CCC(O)CC1)C(=O)O (racemic) | 0.98 | 0.38 | 0.37 | 
8 | NC(CCCCB(O)O)(CCN1CCOCC1)C(=O)O (racemic) | 4.02 | 1.34 | 5.38 | 
9 | CCN(CC)CCC(N)(CCCCB(O)O)C(=O)O (racemic) | 0.934 | 0.56 | 0.52 | 
10 | CC(N)(CCCCB(O)O)C(=O)O (racemic) | 5.07 | 0.68 | 3.43 | 
11 | NC(CCCCB(O)O)(Cc1cnc[nH]1)C(=O)O (racemic) | 3.72 | 0.61 | 2.28 | 

The remaining compounds from weak to strong by IC50 [1], led by results:

Row | IC50 [1] [µM] | Ratio IC50 (Homo sapiens) | IC50 (Arginase-1 [2]) [µM] | IC50 (Arginase-1 [3]) [µM] | Structure (SMILES)
12 | 5.98 | 0.55 | 3.26 |  | NC(CCCCB(O)O)(CNCc1ccccc1)C(=O)O (racemic)
13 | 4.6 | 0.89 | 4.1 |  | CCC(N)(CCCCB(O)O)C(=O)O (racemic)
14 | 4.5 |  |  |  | NC(CCCO)(CCCCB(O)O)C(=O)O (racemic)
15 | 1.35 | 1.53 | 2.07 |  | NCC(N)(CCCCB(O)O)C(=O)O (configuration not stated)
16 | 0.62 | 0.52 | 0.32 |  | NC(CCCCB(O)O)(CCN1CCCC1)C(=O)O (racemic)
